Where two headings read alike, the source gives them in different places.
Legend:
A3G (APOBEC3G) [1] = conditions: biochemical assays, prior studies, ref [14]–[18], cited from earlier work
A3G-mycHis (APOBEC3G) = A3G-mycHis (APOBEC3G) (Homo sapiens, UniProt Q9HC16); assay: Fluorescence-based ssDNA cytosine deaminase assay with purified A3G-mycHis; assay type: biochemical; conditions: for reproducibility of A3G inhibitory activity (in words): introductory summary of own findings, assay format not stated
Chain of A3G-mycHis (APOBEC3G) (Q9HC16 whole entry): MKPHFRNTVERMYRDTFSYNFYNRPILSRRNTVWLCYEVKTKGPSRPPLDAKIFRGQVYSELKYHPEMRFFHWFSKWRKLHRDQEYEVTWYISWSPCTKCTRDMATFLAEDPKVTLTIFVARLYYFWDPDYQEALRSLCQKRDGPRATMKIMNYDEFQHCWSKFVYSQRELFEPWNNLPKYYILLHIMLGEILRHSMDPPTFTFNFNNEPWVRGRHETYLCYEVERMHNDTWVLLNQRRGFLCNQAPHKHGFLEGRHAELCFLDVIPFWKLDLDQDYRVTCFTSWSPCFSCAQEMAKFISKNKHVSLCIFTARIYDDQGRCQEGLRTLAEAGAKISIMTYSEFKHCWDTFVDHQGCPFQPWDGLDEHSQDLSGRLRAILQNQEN
Method in brief: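 Human A3G-mycHis purified by C-terminal His tag from HEK293T cells and diluted in pH 7.4 Tris buffer with Triton and protease inhibitors. Enzyme incubated with 10 pmol 6-FAM/TAMRA ssDNA containing one CCC site. Then UDG treatment for 2 hrs at 37 °C, NaOH cleavage for 30 min, and neutralisation. Fluorescence read at ex 490/em 520 nm. Peptides from 10 mM DMSO stocks; n = 3, mean ± SEM; IC50 from curve fit.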

A3G (APOBEC3G) [2] = assay: PCR and restriction-based ssDNA deamination assay; assay type: biochemical, human; conditions: 10 nM A3G, 1 nM ssDNA, 37 °C, 30 min, pH 7.0, gel representative of >3 independent experiments

Substance: H-QLIHLYYFDCFSESA-OH [compound 6044]
- published A3G inhibitory activity (in words) (A3G (APOBEC3G) [1]; listed as Vif 105–119): low micromolar inhibitory activities
- published A3G inhibitory activity (in words) (A3G (APOBEC3G) [1]; listed as Vif peptide 105–119): sub-micromolar inhibitory activities
- specificity of A3G inhibition (in words) (A3G-mycHis (APOBEC3G); conclusion from scrambled and reverse peptide comparison): non-specific
- reproducibility of A3G inhibitory activity (in words) (A3G-mycHis (APOBEC3G)): reproducible A3G inhibitory activity

Substance: H-VKHHMYISGKAKGWF-OH [Vif25–39]
- published A3G inhibitory activity (in words) (A3G (APOBEC3G) [1]): low micromolar inhibitory activities
- published A3G inhibitory activity (in words) (A3G (APOBEC3G) [1]; listed as Vif peptide 25–39): sub-micromolar inhibitory activities
- A3G inhibitory effect (in words) (A3G (APOBEC3G) [2]): no inhibitory effect
- reproducibility of A3G inhibitory activity (in words) (A3G-mycHis (APOBEC3G)): did not find significant A3G inhibitory activity

From publication PMC5186364 (Journal of molecular biology, 2016)
